These compounds were tested against T1, Cholecystokinin receptor (Rattus norvegicus, UniProt P30551+P30553) (assay: Inhibition of [125I]-CCK-8 binding to CCK receptors in rat pancreatic tissue). Conditions: not given.
T1 sequence (P30551 whole entry): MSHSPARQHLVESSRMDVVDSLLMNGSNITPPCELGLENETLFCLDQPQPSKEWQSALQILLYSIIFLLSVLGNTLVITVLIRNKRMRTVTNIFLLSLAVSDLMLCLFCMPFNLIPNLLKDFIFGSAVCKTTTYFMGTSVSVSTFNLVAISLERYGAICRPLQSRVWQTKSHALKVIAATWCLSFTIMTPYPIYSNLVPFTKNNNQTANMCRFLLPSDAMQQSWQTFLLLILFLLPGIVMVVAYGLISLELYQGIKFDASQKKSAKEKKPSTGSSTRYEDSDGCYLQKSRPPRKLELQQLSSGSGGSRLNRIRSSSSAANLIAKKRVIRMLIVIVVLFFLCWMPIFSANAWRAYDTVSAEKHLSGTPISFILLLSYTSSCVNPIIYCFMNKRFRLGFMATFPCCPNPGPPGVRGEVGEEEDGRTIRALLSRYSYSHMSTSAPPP
T1 sequence (P30553 whole entry): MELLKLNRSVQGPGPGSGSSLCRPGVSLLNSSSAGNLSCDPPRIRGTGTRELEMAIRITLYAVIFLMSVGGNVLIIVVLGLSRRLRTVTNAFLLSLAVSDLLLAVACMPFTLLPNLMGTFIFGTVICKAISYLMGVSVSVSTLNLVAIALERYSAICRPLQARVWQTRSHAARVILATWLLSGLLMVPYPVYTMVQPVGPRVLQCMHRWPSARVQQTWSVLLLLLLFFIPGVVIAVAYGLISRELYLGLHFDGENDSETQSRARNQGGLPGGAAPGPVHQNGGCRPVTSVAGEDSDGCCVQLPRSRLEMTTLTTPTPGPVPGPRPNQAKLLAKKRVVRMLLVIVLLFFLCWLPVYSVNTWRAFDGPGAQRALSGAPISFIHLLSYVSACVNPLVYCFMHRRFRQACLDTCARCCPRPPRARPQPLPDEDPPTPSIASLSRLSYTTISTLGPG

Structure (SMILES)	IC50
CC(C)(C)OC(=O)CN1C(=O)C(NC(=O)c2ccc(Cl)cc2)CCc2ccccc21 (configuration not stated)	130 nM
CC(C)(C)OC(=O)CN1C(=O)C(N)CCc2ccccc21 (configuration not stated)	100000 nM
O=C(NC1CCc2ccccc2N(Cc2ccccc2)C1=O)c1cc2ccccc2[nH]1 (configuration not stated)	35 nM

Now from value to compound:

IC50	Structure (SMILES)
3 nM	CC(C)(C)OC(=O)CN1C(=O)[C@H](NC(=O)c2cc3ccccc3[nH]2)CCc2ccccc21
4.2 nM	CC(C)(C)OC(=O)CN1C(=O)[C@H](NC(=O)c2ccc3ccccc3c2)CCc2ccccc21
200 nM	CC(C)(C)OC(=O)CN1C(=O)[C@@H](NC(=O)c2cc3ccccc3[nH]2)CCc2ccccc21
110 nM	CCOC(=O)CN1C(=O)C(NC(=O)c2cc3ccccc3[nH]2)CCc2ccccc21 (configuration not stated)
28 nM	CC(C)(C)OC(=O)CN1C(=O)C(NC(=O)c2ccc(Cl)c(Cl)c2)CCc2ccccc21 (configuration not stated)
200 nM	CC(C)(C)OC(=O)CN1C(=O)C(NC(=O)c2cc3ccccc3[nH]2)Cc2ccccc21 (configuration not stated)
60 nM	CC(C)(C)OC(=O)CN1C(=O)C(NC(=O)c2cc3ccccc3[nH]2)CCCc2ccccc21 (configuration not stated)
2000 nM	CC(C)(C)OC(=O)CN1C(=O)C(NC(=O)CCc2c[nH]c3ccccc23)CCc2ccccc21 (configuration not stated)
7 nM	CC(C)(C)OC(=O)CN1C(=O)C(NC(=O)c2cc3ccccc3[nH]2)CCc2ccccc21 (configuration not stated)

The compounds below were run on Mus musculus (assay: Dose rquired to inhibit CCK-induced gastric emptying in mice p.o.). Conditions: Stomach, po.
Type: functional
Summary of the method: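 Antagonism of CCK-8-induced inhibition of gastric emptying, with gastric emptying followed using a charcoal meal. Test agents were given orally, and the ED50 was taken as the oral dose (mg/kg) that antagonized the CCK-8 effect.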

Structure (SMILES)	ED50
CC(C)(C)OC(=O)CN1C(=O)[C@H](NC(=O)c2ccc3ccccc3c2)CCc2ccccc21	6.8 mg/kg
CC(C)(C)OC(=O)CN1C(=O)C(NC(=O)c2cc3ccccc3[nH]2)CCc2ccccc21 (configuration not stated)	2.6 mg/kg
CN1C(=O)[C@@H](NC(=O)c2cc3ccccc3[nH]2)N=C(c2ccccc2)c2ccccc21 [DEVAZEPIDE]	0.04 mg/kg

The compounds below were run against T1, Cholecystokinin receptor (assay: Half-maximal inhibition of binding of [125I]CCK-8 to Cholecystokinin receptor in rat pancreatic tissue). Conditions: not given.

Structure (SMILES)	IC50
CC(C)(C)OC(=O)CN1C(=O)C(NCc2ccc3ccccc3c2)CCc2ccccc21 (configuration not stated)	4 nM
O=C(O)CN1C(=O)C(NC(=O)c2ccc3ccccc3c2)CCc2ccccc21 (configuration not stated)	2300 nM
CN(C)c1ccc(C(=O)NC2CCc3ccccc3N(CC(=O)OC(C)(C)C)C2=O)cc1 (configuration not stated)	50000 nM
CN1C(=O)C(NC(=O)c2ccc3ccccc3c2)CCc2ccccc21 (configuration not stated)	6800 nM

Further lines, results first:

IC50	Structure (SMILES)
2100 nM	CC(C)(C)OC(=O)CN1C(=O)C(NC(=O)c2ccccc2)CCc2ccccc21 (configuration not stated)
7.5 nM	CC(C)(C)OC(=O)CN1C(=O)C(NC(=O)c2ccc3ccccc3c2)CCc2ccccc21 (configuration not stated)
2700 nM	CC(C)(C)OC(=O)CN1C(=O)C(NC(=O)Cc2ccc3ccccc3c2)CCc2ccccc21 (configuration not stated)
